Screening data: PubChem, Broad Institute
Rows were chosen to be rich in hits. Some 2% of all compounds tested hit in one or more screens of this group.
XiGFP reactiv: activators of inactive X chromosome reactivation, primary screen, imaging, XiGFP fibroblasts, GFP high-content imaging, set 2. 360,000 tested, 0.055% active. activation, % at 7.58 µM. XiGFP mouse fibroblasts, % GFP-positive cells imaging, 3 d; cells co-treated with 5-aza-dC sensitizer; scaled so ellipticine positive control = 100%;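 active means mean normalized replicate activation at least 10% and every replicate at or above 10%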;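 further: 0% = median of on-plate neutral control wells and 100% = ellipticine 6 µM median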
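material = 68-5-11 XiGFP fibroblast line | medium = DMEM plus 5-aza-dC sensitizer | schedule = 3 days compound exposure | benchmarks = positive control ellipticine, 6 µM final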
rRNA inh HTS: reduced GFP signal of wild-type E. coli, primary screen, bacterial rRNA inhibitor project, GFP/RFP fluorescence, OD600, single point | E. coli WT GFP vs humanized-ribosome RFP mutants, 24 h; stronger effect = lower value; DMSO median 0, no signal -100 | GFP signal change (wild-type ribosome), % (test concentration not listed) | 350,000 tested, 1.6% active;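 active means significant combined selectivity score with lowered wild-type GFP, culture density cut under 30%, mutant RFP and density less affected; inactive means any of these conditions unmet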
RAD54 inh: inhibitors of human RAD54 branch migration, primary screen, biochemical, fluorescence, single point; AID 602329, 2012; DNA repair and recombination protein RAD54-like (Homo sapiens), Q92698; 360,000 tested, 0.14% active; RAD54 Holliday junction branch migration, FAM/BHQ fluorescence; inhibition, % at 10.4 µM;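 active means mean normalized replicate activity at least 40 and at least half of replicates scoring 40 or more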;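 further: 0% = median of neutral control wells and 100% = median of positive control wells; inhibitors cause a drop in the FAM fluorescence signal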
RAD52 inh: RAD52 DNA annealing inhibitors, primary screen, biochemical, FRET, single point, set 2; recombinant RAD52 DNA annealing, FRET fluorescence; DNA repair protein RAD52 homolog (Homo sapiens), P43351; 360,000 tested, 0.46% active; inhibition, % at 18.7 µM;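 active means every replicate showing at least 50% inhibition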
PglD DTNB: C. jejuni PglD acetyltransferase inhibitors, primary screen, biochemical, DTNB colorimetric, single point; inhibition, % at 12.5 µM; 360,000 tested, 0.098% active; purified PglD enzyme, DTNB colorimetric CoA detection; AID 602405, 2012; in the data active means inhibition above about 16%, passing the limit was not always enough
E-selectin induc: E-selectin induction in HUVECs, primary screen, imaging, HUVEC, immunofluorescence imaging, single point; activation, % at 7.58 µM; 260,000 tested, 0.37% active; normalized: neutral wells 0, TNF-alpha wells 100; AID 686992, 2013; P16581;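 active means mean E-selectin-positive cell signal at least 10% of the positive control, reached in at least 60% of replicates, without over 20% cell loss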
Target sequence (P16581 whole entry, looked up): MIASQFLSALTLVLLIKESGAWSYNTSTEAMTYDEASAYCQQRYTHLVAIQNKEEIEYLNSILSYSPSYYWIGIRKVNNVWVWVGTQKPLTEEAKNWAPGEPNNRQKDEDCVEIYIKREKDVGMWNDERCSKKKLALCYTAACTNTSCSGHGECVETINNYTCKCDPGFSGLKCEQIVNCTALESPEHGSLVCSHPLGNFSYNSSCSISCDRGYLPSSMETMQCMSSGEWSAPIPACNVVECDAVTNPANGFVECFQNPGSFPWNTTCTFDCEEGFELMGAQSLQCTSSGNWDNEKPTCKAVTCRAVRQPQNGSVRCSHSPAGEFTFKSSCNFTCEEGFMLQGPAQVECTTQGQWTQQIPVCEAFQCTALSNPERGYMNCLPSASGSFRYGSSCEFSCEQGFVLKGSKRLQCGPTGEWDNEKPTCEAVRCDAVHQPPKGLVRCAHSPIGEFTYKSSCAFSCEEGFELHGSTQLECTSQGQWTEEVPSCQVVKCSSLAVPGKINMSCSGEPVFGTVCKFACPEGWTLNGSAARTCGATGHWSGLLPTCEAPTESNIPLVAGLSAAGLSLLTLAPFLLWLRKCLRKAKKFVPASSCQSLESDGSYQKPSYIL
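Assay system: HUVEC primary endothelial cells. Input: 3,000 HUVEC seeded per well. Doses: one compound dose added by pin transfer. Read-out basis: % PE-positive cells. Benchmarks: TNF-alpha high, DMSO low. Detection: immunofluorescence imaging. Buffer or medium: EGM-2, gelatin.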
Active calls of the source: *; nt = not tested or not shown.

SMILES | XiGFP reactiv | rRNA inh HTS | RAD54 inh | RAD52 inh | PglD DTNB | E-selectin induc
C[C@H]1CN([C@@H](C)CO)C(=O)c2cc(NS(=O)(=O)c3cn(C)cn3)ccc2O[C@@H]1CN(C)Cc1ccncc1 | 0 | 2 | 6 | -4 | 5 | 49*
CCOc1ccc(OCc2ccc(C(=O)NN)o2)cc1 | 0 | -13 | nt | -15 | nt | 9
O=C1c2ccccc2NC(c2ccc(-c3cccc([N+](=O)[O-])c3)o2)N1O (stereo unspecified) | 0 | -21* | nt | 3 | nt | -2
C[C@H]1CN([C@@H](C)CO)C(=O)Cc2cc(NC(=O)Cn3cnnn3)ccc2O[C@@H]1CN(C)S(C)(=O)=O | 0 | 0 | -5 | nt | -1 | 17
CCC(=O)N1[C@H](C(=O)NCc2ccc(F)cc2)[C@@H](CO)[C@@H]2Cn3c(ccc(C4=CCCC4)c3=O)[C@@H]21 | 0 | 2 | -6 | -29 | -3 | 0
C[C@@H]1CN([C@H](C)CO)C(=O)c2cccc(NS(=O)(=O)c3cccs3)c2O[C@@H]1CN(C)C(=O)Nc1ccc(C(F)(F)F)cc1 | 0 | -24 | -14 | 9 | -3 | -3
CSCCC(NC(=O)c1ccccc1)C(=O)NCCCSc1ccccc1 (stereo unspecified) | 0 | -23* | -7 | 3 | 10 | nt
COc1ccc2c(c1)oc(=O)c1cc(OC)ccc12 | nt | -2 | -2 | -4 | 5 | nt
Clc1ccc(-n2cc(-c3ccc(Br)cc3)[n+]3c2CCCCC3)cc1 | 0 | -46* | nt | 7 | nt | nt
COc1ccc(S(=O)(=O)N(C)C[C@H]2Oc3ccc(NS(=O)(=O)c4c(C)noc4C)cc3C(=O)N([C@@H](C)CO)C[C@H]2C)cc1 | -1 | -5 | 1 | -46 | 3 | 404*
NS(=O)(=O)c1ccc(CCNC(=O)C(=O)c2c[nH]c3ccccc23)cc1 | 0 | -22* | nt | -12 | nt | -1
COc1cc2[nH]c(C(=O)Nc3ccc4c(c3)OCCO4)cc2c(OC)c1OC | 0 | -14 | 6 | 1 | -2 | nt
CCOc1ccccc1N(C(=O)Nc1ccc(Cl)cc1)C1=NCCS1 | 0 | -21* | -9 | -15 | 3 | nt
O=C([C@H]1[C@H](CO)[C@H]2Cn3c(cccc3=O)[C@@H]1N2S(=O)(=O)c1ccccc1F)N1CCCCC1 | 0 | -1 | -9 | -3 | 0 | 0
CO[C@H]1CC[C@@H]2CCOc3c(C#N)cccc3C(=O)N(C)C[C@@H](c3ccccc3)CC(=O)N(C)C[C@H]1O2 | 0 | 5 | 1 | 8 | 0 | 0
O=C(NCCN1CCOCC1)c1c(O)nc2ccccn2c1=O | 0 | 5 | -12 | -6 | 11 | nt
COc1cc([N+](=O)[O-])ccc1NC(=S)NNC(=O)CCC(=O)Nc1ccccc1Cl | 0 | -17* | -4 | -14 | -3 | 0
COc1ccc(CN2[C@@H](CO)[C@@H]3c4ccccc4N(C(=O)NC(C)C)C[C@@H]32)cc1 | 0 | 7 | 6 | 7 | 2 | 0
COc1ccc(-c2nc(NC(=O)Cn3c(=O)oc4ccccc43)sc2C)cc1 | 0 | -8 | 5 | -21 | -2 | 39*
Cc1[nH]c2ccccc2c1C(=O)CSc1nc2ccccc2[nH]1 | nt | -28* | -4 | -68 | nt | nt
COc1cccc(NC(=O)N(C)C[C@H]2OCc3ccccc3-c3ccccc3C(=O)N([C@H](C)CO)C[C@H]2C)c1 | 0 | -2 | 2 | -3 | -35 | -4
CNC[C@@H]1Oc2ncc(-c3ccc(OC)cc3)cc2C(=O)N([C@@H](C)CO)C[C@@H]1C | 1 | 3 | -9 | 1 | -2 | 1
C[C@@H]1CN([C@H](C)CO)C(=O)Cc2cc(NC(=O)CCCN(C)C)ccc2O[C@H]1CN(C)Cc1ccc(-c2ccccc2)cc1 | -1 | -60 | 12 | 73* | 0 | nt
